From ChEMBL document CHEMBL1121817, “Synthesis and pharmacological properties of 1,2,3,4,5,6-hexahydro-1,6-methano-2-benzazocines” (J Med Chem, 1981)
“And” between values parts separate entries of the source, which are not always exact repeats. Equal values may be shown once. The source made the active and inactive calls. No cut-off for these calls is given here.

Experiments:
[1] = Analgesic potency was determined by the Eddy hotplate method on mice expressed as lethal dose; format: ADME, organism-based; settings: mouse, in vivo
How it was run: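 Toxicity was tested in mice in the same series, using aqueous solutions of the hydrochloride, hydrobromide or oxalate salt, and LD50 is reported in mg/kg. When material was scarce, deaths out of ten mice given a single 50 mg/kg dose were recorded instead.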

Mus musculus [2] = organism: Mus musculus; experiment: Analgesic potency was determined by the Eddy hotplate method on mice; format: functional
Mus musculus [3] = organism: Mus musculus; experiment: Analgesic potency was determined by the Eddy hotplate method on mice expressed as effective dose; format: functional
How it was run: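 Mouse Eddy hot-plate test. Compounds were given as aqueous solutions of the hydrochloride, hydrobromide or oxalate salt. ED50 is reported in mg/kg and μmol/kg, with a range in parentheses for some entries.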

Mus musculus [4] = organism: Mus musculus; experiment: Analgesic potency was determined by the Eddy hotplate method on mice expressed as effective dose; IA=Inactive; format: functional, organism-based
How it was run: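 Mice, Eddy hot-plate analgesia. Test compounds given as aqueous solutions of their hydrochloride, hydrobromide or oxalate salts. ED50 reported in mg/kg and μmol/kg, some with a range in parentheses. Where full activity could not be reached without toxicity, an approximate value is cited. Lethality was scored as LD50 in mg/kg or as deaths per ten mice at 50 mg/kg.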

Row | SMILES | LD50 [1] [mg/kg] | ED50 (Mus musculus [2]) | also measured
1 | C=CCN1CCCC2CC1c1ccccc12.Cl (stereo unspecified) | 110 | 28 mg/kg and 112 µmol/kg | –
2 | COc1ccc2c(c1)C1CCCN(C)C2C1.O=C(O)C(=O)O (stereo unspecified) | 157 | – | ED50 (Mus musculus [3]): 16 mg/kg and 52 µmol/kg
3 | COc1ccc2c(c1)C1CCCNC2C1.O=C(O)C(=O)O (stereo unspecified) | – | – | ED50 (Mus musculus [3]): 64 mg/kg and 218 µmol/kg
4 | Br.CCCN1CCCC2CC1c1ccc(O)cc12 (stereo unspecified) | – | – | ED50 (Mus musculus [3]): 32 mg/kg and 103 µmol/kg
5 | C=CCN1CCCC2CC1c1ccccc12.O=C(O)C(=O)O (stereo unspecified) | 150 | – | –
6 | CC(C)=CCN1CCCC2CC1c1ccccc12.O=C(O)C(=O)O (stereo unspecified) | 130 | – | –
7 | COc1ccc2c(c1)C1CCCN(CC=C(C)C)C2C1.O=C(O)C(=O)O (stereo unspecified) | 300 | – | ED50 (Mus musculus [4]): inactive
8 | CCCN1CCCC2CC1c1ccccc12.Cl (stereo unspecified) | 75 | 28 mg/kg and 112 µmol/kg | –
9 | CCCN1CCCC2CC1c1ccccc12.O=C(O)C(=O)O (stereo unspecified) | 110 | – | –
10 | Br.Oc1ccc2c(c1)C1CCCN(CCc3ccccc3)C2C1 (stereo unspecified) | – | – | ED50 (Mus musculus [3]): 14 mg/kg and 37 µmol/kg
11 | CN1CCCC2CC1c1ccc(O)cc12 (stereo unspecified) | – | – | ED50 (Mus musculus [4]): inactive
12 | CC(C)=CCN1CCCC2CC1c1ccccc12.Cl (stereo unspecified) | 65 | 48 mg/kg and 173 µmol/kg | –
13 | O=C(O)C(=O)O.c1ccc(CCN2CCCC3CC2c2ccccc23)cc1 (stereo unspecified) | 225 | – | –
14 | COc1ccc2c(c1)C1CCCN(CCc3ccccc3)C2C1 (stereo unspecified) | – | – | ED50 (Mus musculus [4]): inactive
15 | Cl.c1ccc2c(c1)C1CCCNC2C1 (stereo unspecified) | 225 | 12 mg/kg and 57 µmol/kg | –
16 | O=C(O)C(=O)O.c1ccc2c(c1)C1CCCNC2C1 (stereo unspecified) | 225 | – | –
17 | Br.CN1CCCC2CC1c1ccccc12 (stereo unspecified) | – | 45 mg/kg and 168 µmol/kg | –
18 | Cl.c1ccc(CCN2CCCC3CC2c2ccccc23)cc1 (stereo unspecified) | 225 | 86 mg/kg and 246 µmol/kg | –
19 | COc1ccc2c3c1O[C@H]1[C@@H](O)C=C[C@H]4[C@@H](C2)N(C)CC[C@@]341.COc1ccc2c3c1O[C@H]1[C@@H](O)C=C[C@H]4[C@@H](C2)N(C)CC[C@@]341.O.O=P(O)(O)O.O=P(O)(O)O [CODEINE PHOSPHATE] | – | 6.8 mg/kg and 17 µmol/kg | –
